DDE Tn7 FP inh = inhibitors of Tn7 peptide binding to fibrin DD(E), primary screen, biochemical, fluorescence polarization, human fibrin, Tn7 probe; FP displacement of FITC-Tn7 peptide from fibrin DD(E); 0% = median of compound wells per plate; 370,000 tested, 0.13% active; Fibrinogen beta chain (Homo sapiens), P02675; inhibition, % at 8.3 µM;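 active = inhibition above the mean of compounds falling within the control limits plus 3 SD of them, cut at about 14% in these data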;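 also: 0% = plate median of compound wells and 100% = 10 µM Aha-Tn7 peptide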
Target sequence (P02675 whole entry, looked up): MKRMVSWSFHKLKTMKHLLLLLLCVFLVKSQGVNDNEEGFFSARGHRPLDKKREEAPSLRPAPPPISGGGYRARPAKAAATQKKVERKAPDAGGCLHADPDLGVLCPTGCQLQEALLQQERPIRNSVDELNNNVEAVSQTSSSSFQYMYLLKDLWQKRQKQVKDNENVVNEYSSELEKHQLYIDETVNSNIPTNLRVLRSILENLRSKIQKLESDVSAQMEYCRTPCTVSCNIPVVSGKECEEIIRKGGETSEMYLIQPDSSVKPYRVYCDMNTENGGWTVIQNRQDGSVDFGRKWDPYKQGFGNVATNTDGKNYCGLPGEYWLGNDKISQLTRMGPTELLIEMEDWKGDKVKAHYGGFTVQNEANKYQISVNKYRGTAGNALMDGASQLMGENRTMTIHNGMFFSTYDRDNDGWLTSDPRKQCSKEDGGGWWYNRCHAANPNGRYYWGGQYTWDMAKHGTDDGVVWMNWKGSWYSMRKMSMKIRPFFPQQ
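system = human fibrin DD(E) protein | quantity = DD(E) 2 µM final | medium = Tris/NaCl/CaCl2 buffer, pH 7.8 | also added = labelled Tn7 tracer, 0.1 µM | compound dosing = single point at 8.3 µM | timing = compound with protein 10 min, then 3 h after probe, room temperature | signal = FP measurement | benchmarks = Aha-Tn7 high control | repeats = one replicate per compound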
DDE Tn6 FP inh = inhibitors of Tn6 peptide binding to fibrin DD(E), primary screen, biochemical, fluorescence polarization, human fibrin, Tn6 probe; Fibrin DD(E) TRITC-Tn6 fluorescence polarization displacement; 370,000 tested, 0.21% active; inhibition, % at 8.3 µM;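 active = inhibition above a per-campaign cutoff: mean of compounds within control limits plus 3 SD, cut at about 15% in these data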;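 also: 0% = median of all compound wells on the plate and 100% = blocking peptide control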
RTF Ca sens inh = cardiac RTF calcium sensitivity inhibitors, primary screen, biochemical, IANBD-TnC fluorescence, EC70 calcium; 340,000 tested, 0.12% active; AID 493244, 2011; inhibition, % at 7.15 µM; Troponin I, cardiac muscle (Homo sapiens) + Troponin T, cardiac muscle (Homo sapiens) + …; IANBD-labeled cardiac RTF, Ca2+ fluorescence;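 active = inhibition above the mean inhibition of all tested compounds plus 3 SD, cut at about 17% in these data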;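 also: assay run at fixed EC70 calcium of 1.6 mM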
RTF Ca sens act = cardiac RTF calcium sensitivity activators, primary screen, biochemical, IANBD-TnC fluorescence, EC20 calcium; IANBD-labeled TnC RTF fluorescence at EC20 calcium; 0% EC20 calcium, 100% full calcium; activation, % at 7.2 µM; 340,000 tested, 0.24% active;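 active = activation above the mean over all tested compounds plus 3 SD, cut at about 30% in these data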;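 also: rise in fluorescence read as greater calcium sensitivity of cardiac thin filaments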
CRFBP-R2 block = antagonists of CRF-BP/CRF-R2 complex, primary screen, cell-based, HEK293, calcium dye fluorescence, uHTS; 350,000 tested, 0.59% active; inhibition, % at 11.8 µM; CRF-induced calcium fluorescence;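 active = inhibition of the ligand-induced calcium signal above about 50% at the single tested concentration, limit read from the data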
CRFBP-R2 agonist = agonists of CRF-BP/CRF-R2 complex, primary screen, cell-based, HEK293, calcium dye fluorescence, uHTS; CRF-binding protein / CRF receptor 2 complex (human); calcium dye fluorescence (FLIPR); percent of saturating CRF peptide response; activation, % at 13.2 µM; 350,000 tested, 0.46% active;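 active = activation of at least 50%, plus an integration ratio under a set limit after plate pattern correction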;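 also: plate controls were neutral control wells without compound for no effect and CRF at EC100 for full effect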
An asterisk follows results filed as active; i = inactive; · = no result given. The list is not random: actives were taken first. Their share in the collection is about 1.4%.

SMILES	DDE Tn7 FP inh	DDE Tn6 FP inh	RTF Ca sens inh	RTF Ca sens act	CRFBP-R2 block	CRFBP-R2 agonist
CCn1nc(C)c(NC(=O)Nc2cccc(Cl)c2Cl)c1C	-6	2	-2	12	53*	-4
COc1nc(Oc2ccc(C(=O)OCC(N)=O)cc2)nc(N(C)C)n1	3	4	-19	10	16	0
COC(=O)c1c(NC(=O)CN2CCC3(O)CCCCC3C2c2ccccc2OC)sc(C)c1C (stereo not given)	3	-1	-6	4	-80	53*
CCSC1=NSC2=NC(=O)/C(=C\c3coc4ccccc4c3=O)C(=N)N12	-5	-1	i	555*	-177	185*
O=C(CN1CCN(c2nc(-c3ccccc3)cs2)CC1)Nc1ccc(Cl)cc1	-8	-2	·	·	·	·
CCCC1CC(C#N)N(N(C)C)C1=C(C#N)C#N (stereo not given)	6	0	-2	1	52*	0
CCC(/C=C1\Oc2ccc(OC)cc2N1C)=C\c1sc2ccccc2[n+]1CCCS(=O)(=O)[O-]	4	-18	-11	77*	10	2
CCN1CCN(c2nc3ccccc3nc2C(C#N)S(=O)(=O)c2ccc(C)cc2)CC1 (stereo not given)	-1	-1	-3	-3	12	2
Cc1cc(/C=N/NC(=O)c2ccoc2C)cc(C)c1O	3	8	·	·	68*	0
O=C(Nc1cccnc1)c1ccc(-c2ccc(Cl)cc2)o1	-4	-2	-3	3	57*	-1
O=C(NC(=S)NNC(=O)c1ccccc1O)c1ccc([N+](=O)[O-])cc1	8	0	-12	1	18	50*
Cc1ccc(C(=O)NNC(=S)NC(=O)c2ccco2)cc1	4	5	-13	6	35	97*
CC(=O)N(C(C)=O)c1ccc(Oc2ccc(Oc3ccc(N(C(C)=O)C(C)=O)cc3)cc2)cc1	-2	-4	·	·	-6	1
Cc1ccccc1CN1CCCCC(NC(=O)c2ccc(F)cc2)C1=O (stereo not given)	9	9	·	·	·	·
O=C(O)c1ccc(NC(=S)NC(=O)c2ccc(-c3ccccc3)cc2)cc1	7	7	-4	17	78*	-1
COc1cc(/C=C2\C(=N)N3N=C(S(C)(=O)=O)SC3=NC2=O)cc(OC)c1OCCOc1ccc(C)cc1	2	2	-5	-1	38	1
COc1ccc(NS(=O)(=O)c2cc3c(cc2C)NC(=O)CO3)c(OC)c1	-2	3	-12	0	3	-3
O=C(CCc1ccccc1)NNC(=S)NC(=O)c1ccccc1	0	3	1	6	20	80*
COc1ccc(C(CC(=O)O)c2ccc3c(c2)OCO3)cc1 (stereo not given)	0	-3	1	-2	94*	1
CCOC(=O)N1CCN(C(=O)C[C@H]2C[C@@]3(C(=O)OC)C(=C[C@H](C(C)C)O[C@@H]3C3CC3)N(CCc3ccc(OC)c(OC)c3)C2=O)CC1	2	8	·	·	·	·
C=CCOc1c(CNc2cccc(C(=O)O)c2)cccc1OCC	-2	5	-5	1	64*	-1
O=C(/C=C/c1cc[n+](CC(=O)c2ccc3cccc4c3c2CC4)cc1)c1ccc2cccc3c2c1CC3	·	·	17*	-23	-9	5
O=C(Nc1ccc(N2CCCCCC2)cc1)c1ccccc1Cl	-3	-4	-8	13	81*	-5
COc1ccccc1CCn1cnc(Cc2ccccc2)c1C(C)C	8	10	·	·	·	·
CCOC(=O)CC[C@@]1(C(=O)OCC)C[C@@H](CC(=O)NCc2cccs2)C(=O)N2CCCC=C21	-1	-5	·	·	·	·
SMILES	DDE Tn7 FP inh	DDE Tn6 FP inh	RTF Ca sens inh	RTF Ca sens act	CRFBP-R2 block	CRFBP-R2 agonist
COc1ccccc1N1CCN(C(=O)C(=O)c2cn(CC(=O)N3CCCC3)c3ccccc23)CC1	2	2	2	2	62*	-1
CC12CCC3C(CCC4CC(O)CCC43C)C1CC(O)C2 (stereo not given)	-8	-4	7	3	8	10
COc1ccc(NC(=O)N(C)C[C@@H]2Oc3cc(C#CCN(C)C)ccc3S(=O)(=O)N([C@H](C)CO)C[C@H]2C)cc1	0	5	·	·	-2	0
CCCCCCc1cc2cc(-c3nnc(-c4cc(OC)c(OC)c(OC)c4)o3)c(=O)oc2cc1O	·	·	·	·	-41	99*
COc1cc(CN(C(=O)c2ccco2)c2ccc(C)cc2)ccc1O	1	-2	0	2	29	-4
O=C(NCc1ccccc1)c1ccc(CS(=O)Cc2cccc(Cl)c2)o1 (stereo not given)	7	2	·	·	6	-1
O=C(C1=NN(c2ccccc2)C2C(=O)N(c3ccc(Cl)cc3)C(=O)C12)c1ccccc1 (stereo not given)	0	3	-30	38*	-57	48
CCCCCn1c(C)c(CC(=O)Nc2ccc(Oc3cccnc3)c(C)c2)c2ccccc21	-5	9	·	·	·	·
Cc1ccc(OCCOc2ccc(Cl)cc2Cl)c(Br)n1	3	-6	·	·	·	·
CC1=C2NC(N)=[N+](Cc3ccc4c(c3)OCO4)CC2NOC1 (stereo not given)	5	7	·	·	·	·
Cc1ccc(S(=O)(=O)n2nc(-c3cccnc3)nc2N)cc1	-4	-3	-1	1	7	0
Cc1ccc(S(=O)(=O)N2O[C@@H](c3ccccc3)C[C@H]2CON2C(C)(C)CCCC2(C)C)cc1	1	-4	·	·	·	·
CCOc1ccc(Cl)cc1-c1cc(C(=O)Nc2ccc(Br)cc2)[nH]n1	-7	-3	·	·	·	·
CC1(C(=O)Nc2ccc(Cl)c(Cl)c2)CCN1C(=O)CC1CCCC1 (stereo not given)	-3	-1	·	·	·	·
O=Cc1ccc(N2CCCC2)c([N+](=O)[O-])c1	-4	3	-11	8	6	-2
COc1cc2c(cc1OC)C(C)=NCC2	5	19*	-1	6	9	6
Cc1cc(Cl)ccc1OCC(=O)Nc1ccccc1NS(=O)(=O)c1cccs1	-2	-1	2	-6	10	2
CCOc1ccc(-c2nn(-c3ccccc3)cc2/C=C2\SC(=S)N(C3CCS(=O)(=O)C3)C2=O)cc1 (stereo not given)	1	-7	-6	3	-122	115*
